The results in this text go back to ChEMBL document CHEMBL4831482 (Eur J Med Chem, 2021).

For orientation: IC50 means the concentration that gives 50% inhibition. The term MIC denotes the smallest concentration in the dilution series that meets the test's criterion for growth inhibition.

Converted amounts (≈) assume the structure as drawn. The source made the active and inactive calls. Where a SMILES comes first, the peptide text is derived from it. The star is where a group is joined. Boc = CC(C)(C)OC(=O)* A value given as a limit tells only on which side of the number the result lay.

One data set has as its system Enterococcus. Briefly: Antibacterial activity against vancomycin resistant Enterococcus ATCC MP-1 assessed as inhibition of bacterial growth by CLSI method. It counts as functional, organism-based.
The next data set concerns Klebsiella pneumoniae. Briefly: Antibacterial activity against Klebsiella pneumoniae ATCC BAA1705 assessed as inhibition of bacterial growth by CLSI method. It counts as functional, organism-based.
The test system of another data set is Escherichia coli. Kind of data set: Antibacterial activity against Escherichia coli ATCC 35218 assessed as inhibition of bacterial growth by CLSI method. It counts as functional, organism-based.
A further data set deals with Aspergillus fumigatus. Kind of data set: Antifungal activity against Aspergillus fumigatus ATCC 1022 assessed as inhibition of fungal growth by CLSI method. Type of data set: functional, organism-based.
In data set [1] the test system is Cryptococcus neoformans. Kind of data set: Antifungal activity against Cryptococcus neoformans ATCC 90113 assessed as inhibition of fungal growth by CLSI method. It counts as functional, organism-based.
For another data set, the system named is Candida albicans. Kind of data set: Antifungal activity against Candida albicans ATCC 10231 assessed as inhibition of fungal growth by CLSI method. It counts as functional, organism-based.
The next data set has as its system Pseudomonas aeruginosa. Kind of data set: Antibacterial activity against Pseudomonas aeruginosa ATCC 27853 assessed as inhibition of bacterial growth by CLSI method. It counts as functional, organism-based.
Another data set deals with Staphylococcus aureus. Kind of data set: Antibacterial activity against methicillin-resistant Staphylococcus aureus ATCC 33591 assessed as inhibition of bacterial growth by CLSI method. Type of data set: functional, organism-based.
A further data set concerns Vero. Briefly: Cytotoxicity against African green monkey Vero cells assessed as reduction in cell viability incubated for 48 hrs by Neutral red assay. The settings on record: chlorocebus sabaeus. Type of data set: cell-based. In outline: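 VERO monkey kidney cells seeded at 25,000 cells/well and incubated 24 h to confluency. Peptide added, then a further 48 h incubation. Viability read by neutral red uptake.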

Data set [2] can be described thus: Aggregation property of the compound in PBS assessed as particle size at pH 7.4 measured after 4 hrs by dynamic light scattering analysis (reference value: 802 nm). It counts as physicochemical. Particulars: buffer, pH 7.4, 4 h.
Data set [3] deals with Cell membrane. Briefly: Induction of membrane permeabilization and disruption in Cryptococcus neoformans ATCC350 assessed as increase in green fluorescence intensity using FITC-labeled compound at MIC measured after 1 hr by confocal laser scanning microscopic analysis. Type of data set: subcellular.
Data set [4] is described as follows: Aggregation property of the compound in PBS assessed as polydispersity index at pH 7.4 by dynamic light scattering analysis (reference value: 0.383). Type of data set: physicochemical. The settings on record: buffer.
Data set [5] concerns Lipid bilayer. Kind of data set: Binding affinity to bacterial membrane mimic EPYC/EPYG (7:3) small unilamellar vesicle assessed as Stern-Volmer quenching constant by tryptophan quenching analysis.
Data set [6] deals with Cryptococcus neoformans. Kind of data set: Potency index, ratio of Amphotericin B IC50 to test compound IC50 for antifungal activity against Cryptococcus neoformans ATCC 90113 assessed as inhibition of fungal growth by CLSI method. Type of data set: functional.
Data set [7] deals with Cell membrane. Briefly: Induction of pore formation in Cryptococcus neoformans ATCC350 assessed as membrane permeabilization by measuring release of intracellular material at MIC by scanning electron microscopy. It counts as subcellular.
Data set [8] has as its system Cryptococcus neoformans. Kind of data set: Disruption of capsule in Cryptococcus neoformans ATCC350 by HR-TEM analysis.
For data set [9], the system named is Cell membrane. Kind of data set: Induction of membrane permeabilization in Cryptococcus neoformans ATCC350 assessed as increase in red fluorescence intensity at MIC measured after 1 hr by propidium iodide staining based confocal laser scanning microscopic analysis. Type of data set: subcellular. The essentials:
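Cells centrifuged, resuspended in PBS pH 7.4 and stained with propidium iodide. Confocal imaging at >560 nm, with untreated cells as control.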

Data set [10] deals with Cryptococcus neoformans. Kind of data set: Induction of DNA damage in Cryptococcus neoformans ATCC350 assessed as nuclear and chromatin fragmentation by measuring reduction in blue fluorescence intensity at MIC measured after 1 hr by DAPI staining based confocal laser scanning microscopic analysis. It counts as functional, organism-based. The essentials:
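Cells centrifuged, resuspended in PBS and stained with DAPI (3.01 µM, 10 min). Confocal imaging at Ex/Em 350/470 nm, with untreated cells as control.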

For data set [11], the system named is Cell membrane. Kind of data set: Disruption of Plasma membrane in Cryptococcus neoformans ATCC350 by HR-TEM analysis. Type of data set: cell membranes.
Data set [12] in a line: Aggregation property of the compound in PBS assessed as polydispersity index at pH 7.4 by dynamic light scattering analysis (reference value: 0.333). Type of data set: physicochemical. The settings on record: buffer.
The test system of data set [13] is Lipid bilayer. Briefly: Binding affinity to mammalian membrane mimic EPYC/cholesterol (10:1) small unilamellar vesicle assessed as Stern-Volmer quenching constant by tryptophan quenching analysis.
Data set [14] relates to Cryptococcus neoformans. Briefly: Potency index, ratio of Amphotericin B MIC to test compound MIC for antifungal activity against Cryptococcus neoformans ATCC 90113 assessed as inhibition of fungal growth by CLSI method. It counts as functional.
Another data set relates to Cell wall. Briefly: Disruption of Cell wall in Cryptococcus neoformans ATCC350 by HR-TEM analysis. It counts as subcellular.
Data set [15] can be described thus: Aggregation property of the compound in PBS assessed as particle size at pH 7.4 measured after 4 hrs by dynamic light scattering analysis (reference value: 2073 nm). Type of data set: physicochemical. The settings on record: buffer, pH 7.4, 4 h.

On to `COC(=O)[C@H](CCCNC(=N)N)NC(=O)[C@H](Cc1c[nH]c2ccccc12)NC(=O)[C@@H](N)Cc1c[nH]c(-c2ccc(-c3ccccc3)cc2)n1.Cl.Cl`, for which the IC50 in the data set on Enterococcus is 13.2 µg/mL; in the data set on Escherichia coli, greater than 20 µg/mL; in the data set on Cryptococcus neoformans [1], 1.51 µg/mL; in the data set with Pseudomonas aeruginosa, greater than 20 µg/mL; in the data set on Staphylococcus aureus, 7.81 µg/mL. For the same compound, the MIC in the data set on Enterococcus came to 20 µg/mL; in the data set on Cryptococcus neoformans [1], 2.5 µg/mL; in the data set on Staphylococcus aureus it was 10 µg/mL. In addition, the outcome in the data set on Klebsiella pneumoniae, in the data set on Aspergillus fumigatus and in the data set with Candida albicans was inactive. Moreover, the Activity in the data set on Vero is greater than 10 µg/mL.

Turning to `COC(=O)[C@H](CCCNC(=N)N)NC(=O)[C@H](Cc1c[nH]c2ccccc12)NC(=O)[C@H](Cc1c[nH]cn1)NC(=O)OC(C)(C)C` (Boc-His-Trp-Arg-OMe), the outcome in the data set on Klebsiella pneumoniae, with Cell membrane [3], in the data set with Aspergillus fumigatus and in the data set on Candida albicans was inactive. The results for the Activity (in data set [2]; in [4]; with Vero) were 108 nm, 0.922 and greater than 10 µg/mL, respectively. The IC50 with Cryptococcus neoformans [1] was greater than 20 µg/mL.

In the case of `CCCCc1ccc(-c2nc(C[C@H](N)C(=O)N[C@@H](Cc3c[nH]c4ccccc34)C(=O)N[C@@H](CCCNC(=N)N)C(=O)NCc3ccccc3)c[nH]2)cc1.Cl.Cl`, the IC50 with Enterococcus was 9.99 µg/mL; with Escherichia coli, 16.3 µg/mL; in the data set on Cryptococcus neoformans [1], 2.27 µg/mL; with Pseudomonas aeruginosa, 17.2 µg/mL; with Staphylococcus aureus, 4.46 µg/mL. The MIC is 20 µg/mL in the data set with Enterococcus; greater than 20 µg/mL with Escherichia coli; 5 µg/mL with Cryptococcus neoformans [1]; greater than 20 µg/mL with Pseudomonas aeruginosa; 10 µg/mL with Staphylococcus aureus. Moreover, the outcome in the data set on Klebsiella pneumoniae, in the data set with Aspergillus fumigatus and with Candida albicans was inactive. In addition, the Activity with Vero was greater than 10 µg/mL.

As to `CCCCc1ccc(-c2nc(C[C@H](NC(=O)OC(C)(C)C)C(=O)N[C@@H](Cc3c[nH]c4ccccc34)C(=O)N[C@@H](CCCNC(=N)N)C(=O)NCc3ccccc3)c[nH]2)cc1`, the IC50 with Enterococcus is 7.38 µg/mL (≈ 9.01 µM); in the data set on Escherichia coli, greater than 20 µg/mL; in the data set on Cryptococcus neoformans [1], 1.98 µg/mL (≈ 2.42 µM); in the data set on Pseudomonas aeruginosa it was greater than 20 µg/mL; with Staphylococcus aureus it was 9.13 µg/mL (≈ 11.1 µM). In addition, the MIC with Enterococcus was found to be 10 µg/mL (≈ 12.2 µM); in the data set with Cryptococcus neoformans [1] it was 2.5 µg/mL (≈ 3.05 µM); in the data set on Staphylococcus aureus it was 10 µg/mL (≈ 12.2 µM). For the same compound, the outcome with Klebsiella pneumoniae, in the data set on Aspergillus fumigatus and in the data set with Candida albicans was inactive. In the data set with Vero, the Activity was greater than 10 µg/mL.

Turning to `Cl.Cl.N=C(N)NCCC[C@H](NC(=O)[C@H](Cc1c[nH]c2ccccc12)NC(=O)[C@@H](N)Cc1c[nH]c(-c2ccc(-c3ccccc3)cc2)n1)C(=O)NCc1ccccc1`, the IC50 in the data set on Enterococcus was 8.33 µg/mL; in the data set with Escherichia coli, greater than 20 µg/mL; with Cryptococcus neoformans [1], 1.17 µg/mL; in the data set with Pseudomonas aeruginosa it was 18.7 µg/mL; in the data set with Staphylococcus aureus, 4.44 µg/mL. Besides, the MIC with Enterococcus is 20 µg/mL; in the data set with Cryptococcus neoformans [1], 5 µg/mL; in the data set with Pseudomonas aeruginosa, greater than 20 µg/mL; in the data set with Staphylococcus aureus it was 5 µg/mL. Besides, the outcome in the data set on Klebsiella pneumoniae, with Aspergillus fumigatus and in the data set on Candida albicans was inactive. Besides, the Activity in the data set with Vero was greater than 10 µg/mL.

As to `CCCCc1ccc(-c2nc(C[C@H](N)C(=O)N[C@@H](Cc3c[nH]c4ccccc34)C(=O)N[C@@H](CCCNC(=N)N)C(=O)OC)c[nH]2)cc1.Cl.Cl`, the IC50 was 15.4 µg/mL in the data set on Enterococcus; 15.6 µg/mL with Escherichia coli; 0.37 µg/mL in the data set with Cryptococcus neoformans [1]; greater than 20 µg/mL with Pseudomonas aeruginosa; 8.74 µg/mL in the data set on Staphylococcus aureus. Also, the MIC was 20 µg/mL with Enterococcus, greater than 20 µg/mL with Escherichia coli, 0.63 µg/mL in the data set with Cryptococcus neoformans [1] and 10 µg/mL in the data set on Staphylococcus aureus. In addition, the result in the data set on Klebsiella pneumoniae, with Aspergillus fumigatus and in the data set on Candida albicans was inactive. The KSV with Lipid bilayer [5] amounted to 6.68; in the data set with Lipid bilayer [13], 146. Moreover, the outcome in the data set with Cell membrane [3], in the data set on Cell membrane [7], with Cryptococcus neoformans [8], in the data set with Cell membrane [9], in the data set with Cryptococcus neoformans [10] and in the data set with Cell membrane [11] was Active. In addition, in the data set on Cell wall, the outcome was Active. Moreover, in the data set on Cryptococcus neoformans [6], the “Ratio IC50” value stood at 2. The Activity was 0.584 in data set [12], 2792 nm in data set [15] and greater than 10 µg/mL in the data set on Vero. For the same compound, the Ratio with Cryptococcus neoformans [14] is 2.

On to `CCc1ccc(-c2nc(C[C@H](N)C(=O)N[C@@H](Cc3c[nH]c4ccccc34)C(=O)N[C@@H](CCCNC(=N)N)C(=O)OC)c[nH]2)cc1.Cl.Cl`, for which the IC50 with Enterococcus is greater than 20 µg/mL; in the data set on Escherichia coli, 17.4 µg/mL; with Cryptococcus neoformans [1] it was 1.85 µg/mL; in the data set on Pseudomonas aeruginosa, greater than 20 µg/mL; in the data set with Staphylococcus aureus, greater than 20 µg/mL. Besides, the outcome in the data set on Klebsiella pneumoniae, with Aspergillus fumigatus and with Candida albicans was inactive. The results for the MIC in the data set on Escherichia coli and in the data set with Cryptococcus neoformans [1] were greater than 20 µg/mL and 2.5 µg/mL, respectively. The Activity in the data set with Vero is greater than 10 µg/mL.
